From PMC3180826 (ACS chemical neuroscience, 2010)
Substitutions are numbered along the chain they refer to. Values joined by “and” are separate entries in the source; they are usually repeats but may differ in a detail not shown here. Identical values can stand only once.

Tests used:
rM1 receptor = target: T1, rM1 receptor (Rattus norvegicus, UniProt P08482); assay: Calcium mobilization assay, CHO-K1 cells stably expressing rM1; assay type: cell-based
T1 sequence (P08482 1-460): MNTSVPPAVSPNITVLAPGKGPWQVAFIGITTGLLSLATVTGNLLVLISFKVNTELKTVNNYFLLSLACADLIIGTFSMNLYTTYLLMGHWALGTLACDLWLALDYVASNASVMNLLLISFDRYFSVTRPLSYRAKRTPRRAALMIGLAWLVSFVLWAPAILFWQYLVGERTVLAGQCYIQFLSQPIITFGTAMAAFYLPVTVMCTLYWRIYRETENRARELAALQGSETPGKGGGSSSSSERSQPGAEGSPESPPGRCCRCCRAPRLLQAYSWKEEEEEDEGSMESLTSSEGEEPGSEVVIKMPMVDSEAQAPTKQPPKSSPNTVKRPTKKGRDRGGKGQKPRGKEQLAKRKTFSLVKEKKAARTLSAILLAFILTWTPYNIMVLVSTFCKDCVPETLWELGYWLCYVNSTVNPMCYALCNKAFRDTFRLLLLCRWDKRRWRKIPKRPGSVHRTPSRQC

hM3 = hM3 (Homo sapiens, UniProt P20309); assay: Calcium mobilization assay, agonist mode, M3; assay type: cell-based; details: up to 30 μM
Summary of the method: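 CHO-K1 cells stably expressing hM2/Gqi5 or rM4/Gqi5 (6 × 10^4 cells/well), or hM3 or hM5 (5 × 10^4 cells/well), were cultured overnight at 37 °C in 5% CO2. Cells were loaded with 2 μM Fluo-4 AM for 1 h at 37 °C in HBSS with 20 mM HEPES and 2.5 mM probenecid, pH 7.4. Eight-point test compound concentration series were added at 19 s of a 130 s read. Calcium flux was read as fluorescence fold over basal.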

rM1 Y381A = target: T2, rM1 Y381A (Rattus norvegicus, UniProt P08482, Y381A); assay: Calcium mobilization in rM1 Y381A; assay type: cell-based
T2 sequence (P08482 1-460 Y381A): T1 sequence (P08482 1-460) with Y381A

M1 = target: T3, M1 (Rattus norvegicus, UniProt P08482); assay: [3H]-NMS competition binding, M1 CHO membranes; details: concentrations well above those required to fully activate M1
T3 sequence (P08482 1-460): T1 sequence (P08482 1-460)

rM1 K392D/E397V/E401H = target: T4, rM1 K392D/E397V/E401H (Rattus norvegicus, UniProt P08482, E397V/E401H/K392D); assay: Calcium mobilization, transiently transfected rM1 triple mutant CHO cells; assay type: cell-based; details: compared with wt rM1
T4 sequence (P08482 1-460 K392D/E397V/E401H): T1 sequence (P08482 1-460) with K392D, E397V, E401H
Summary of the method: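 CHO-K1 cells were transiently transfected overnight at 37 °C with 10 μg of mutant rat M1 cDNA in pcDNA3.1+ using Fugene 6, then plated for the calcium assay. They were loaded with 2 μM Fluo-4 AM for 1 h at 37 °C in HEPES/probenecid-buffered HBSS, pH 7.4. Test compound dose–response series were added at 19 s. Calcium mobilization was measured as fluorescence increase over basal.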

rM1 EE397/401DD = target: T5, rM1 EE397/401DD (Rattus norvegicus, UniProt P08482, E397D/E401D); assay: Calcium mobilization, rM1 EE397/401DD double mutant CHO-K1 cells; assay type: cell-based; details: compared with wt rM1 and triple mutant
T5 sequence (P08482 1-460 E397D/E401D): T1 sequence (P08482 1-460) with E397D, E401D

[1] = Plasma-brain exposure profile PK study; assay type: in vivo; details: rat
Summary of the method: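 Test compound was dissolved in sterile water at 5 mg/mL and dosed at 10 mg/kg ip in male Sprague–Dawley rats (225–250 g). Plasma and brain were collected at 0.5, 1, 2, 4 and 8 h, with three rats per time point. Brains were homogenized 1:3 in PBS, and samples were extracted by acetonitrile/0.1% formic acid precipitation with internal standard. Quantification was by LC-MS/MS SRM (10–2000 ng/mL calibration), with noncompartmental analysis.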

Sequence of hM3 (P20309 whole entry): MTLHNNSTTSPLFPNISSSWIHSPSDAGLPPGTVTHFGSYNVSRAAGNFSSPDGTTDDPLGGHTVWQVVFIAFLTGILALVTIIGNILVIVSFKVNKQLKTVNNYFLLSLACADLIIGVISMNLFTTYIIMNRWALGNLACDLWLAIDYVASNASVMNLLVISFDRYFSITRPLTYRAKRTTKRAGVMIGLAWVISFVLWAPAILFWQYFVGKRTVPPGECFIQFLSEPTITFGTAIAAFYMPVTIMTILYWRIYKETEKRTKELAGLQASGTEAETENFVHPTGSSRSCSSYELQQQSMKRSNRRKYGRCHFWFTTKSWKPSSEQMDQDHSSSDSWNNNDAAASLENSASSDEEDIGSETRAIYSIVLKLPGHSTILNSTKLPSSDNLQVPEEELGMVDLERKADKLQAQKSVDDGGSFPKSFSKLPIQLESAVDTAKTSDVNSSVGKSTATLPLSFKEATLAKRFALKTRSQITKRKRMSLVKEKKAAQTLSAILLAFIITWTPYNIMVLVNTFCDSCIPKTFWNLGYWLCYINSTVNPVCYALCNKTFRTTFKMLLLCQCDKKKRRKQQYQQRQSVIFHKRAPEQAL

- EC50 (rM1 receptor): 152 nM
- ACh Max efficacy (rM1 receptor; rM1 CHO-K1, calcium mobilization): 85 % ACh Max and 85.01 % ACh Max
- Schild analysis: shift of dose-response curve with increasing atropine (rM1 receptor; rM1 cells, fixed increasing concentrations of atropine): rightward shift with diminished efficacy
- agonist activity at M3 (hM3): no activity
- EC50 (rM1 Y381A): 304 ± 156 nM
- rM1 Y381A AChmax (maximal efficacy) (rM1 Y381A; rM1 Y381A cells): 63.25 % max
- reduction of [3H]-NMS binding to M1 (M1): did not reduce
- functional response at K392D/E397V/E401H triple mutant (rM1 K392D/E397V/E401H): almost completely ablated
- brain level ([1]; 10 mg/kg i.p., brain): 14490.12 ± 2663.82 ng/mL
- plasma level ([1]; 10 mg/kg i.p., plasma): 311.86 ± 20.77 ng/mL
- central penetrance ([1]; i.p. administration): centrally-penetrant
SMILES: CCOC(=O)N1CCC(NCCNC(=O)c2ccccc2)CC1 [VU0184670, ethyl 4-(2-benzamidoethylamino)piperidine-1-carboxylate]
- potency at M1 Y381A compared with WT M1 (rM1 Y381A; M1Y381A CHO cells vs WT M1 CHO cells): potencies similar to those observed in WT M1 CHO cells
- functional potency and efficacy at EE397/401DD double mutant (rM1 EE397/401DD): decrease the potency and efficacy further toward the levels observed with the triple mutant
